# In the library only some 2.3% were active in any assay of this set; here they are far more common.
# Rpn11 block – inhibitors of human proteasome Rpn11; O00487; human 26S proteasome, Ub4-pepOG fluorescence polarization; 20S core pre-blocked with epoxomicin; inhibition, % at 20 µM; 360,000 compounds, 0.59% hits; AID 588493;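 active means inhibition at 20 µM, scaled to each plate's controls, above about 33%, limit read from the data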
# DNMT1 block – DNMT1 (human) enzyme inhibition | 360,000 compounds, 0.83% hits | DNMT1 molecular beacon, Hinp1I cleavage, fluorescence | P26358 | inhibition (reported as % activation of signal), % at 10 µM; in the data active means inhibition above about 50%
# SUMO1 PPI mod – alters human SUMO1 binding to SIM partners; P63165; AID 602429; inhibition, % at 20 µM; SUMO1 binding to a labelled peptide, TR-FRET, 1 h; 360,000 compounds, 0.33% hits; in the data active means inhibition above about 37%
# Target sequence (P63165 whole entry, looked up): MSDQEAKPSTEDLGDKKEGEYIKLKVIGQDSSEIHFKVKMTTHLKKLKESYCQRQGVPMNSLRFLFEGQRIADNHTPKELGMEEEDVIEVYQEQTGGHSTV
# Scp1 inh – blocks human Scp-1 phosphatase activity; Q9GZU7; Recombinant Scp1, phosphopeptide, malachite green phosphate absorbance; inhibition, % at 20 µM; 340,000 compounds, 0.88% hits;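 active means inhibition above about 50% at 20 µM, limit read from the data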;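 further: plate controls were DMSO wells with enzyme for no effect and wells lacking enzyme for full effect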
# Target sequence (Q9GZU7 76-261 limits assumed): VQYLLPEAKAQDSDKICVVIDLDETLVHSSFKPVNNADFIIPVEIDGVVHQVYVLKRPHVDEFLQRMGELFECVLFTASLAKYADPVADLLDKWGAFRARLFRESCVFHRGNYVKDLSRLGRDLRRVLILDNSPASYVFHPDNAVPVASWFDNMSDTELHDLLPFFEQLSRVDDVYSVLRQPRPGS
#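 Incubation: 45 min enzyme reaction at room temperature / System: truncated SCP-1 phosphatase (76-261aa) / Reagent: Phospho 17-mer peptide substrate / Buffer or medium: Acidic Tris acetate buffer with magnesium and detergent / Signal: absorbance at 630 nm / Doses: one concentration, 20 µM, with 1.0% DMSO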
# LMPTP inh – blocks human LMPTP phosphatase. recombinant LMPTP-A, OMFP fluorogenic substrate, fluorescence intensity. inhibition, % at 20 µM. 360,000 compounds, 0.22% hits;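 active means compounds that cut the enzyme signal by at least half of the control window in the single-dose screen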;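 further: plate controls were DMSO wells with enzyme plus substrate for no effect and substrate without enzyme for full effect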
# Target sequence (P24666 whole entry, looked up): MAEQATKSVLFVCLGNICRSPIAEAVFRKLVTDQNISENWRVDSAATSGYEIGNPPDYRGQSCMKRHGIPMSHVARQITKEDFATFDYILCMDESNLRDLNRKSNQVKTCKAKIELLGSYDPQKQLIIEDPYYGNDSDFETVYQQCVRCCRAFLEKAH
#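 material = LMPTP-A | quantity = 0.625 nM enzyme | reagent = OMFP substrate, 400 µM final | buffer or medium = Bis-Tris pH 6.0, DTT, detergent | detection = endpoint fluorescence intensity from OMFP dephosphorylation | dosing = single 20 µM dose | read-out basis = % inhibition relative to no-enzyme and uninhibited control wells | control set = no-enzyme and uninhibited controls | timing = 50 min at room temperature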
# STEP block – inhibitors of human striatal-enriched phosphatase STEP | P54829 | recombinant STEP, OMFP fluorogenic substrate, fluorescence | inhibition, % at 20 µM | 360,000 compounds, 0.25% hits;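 active means inhibition at 20 µM, scaled per plate between control wells, above about 37%, limit read from the data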;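 further: 0% = DMSO with enzyme and substrate and 100% = substrate only without enzyme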
#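 Measure: Control-normalized % inhibition with plate pattern correction | Test system: STEP phosphatase, cell-free reaction | Medium: pH 6.0 Bis-Tris with DTT and Tween 20 | Technique: Fluorescence, 480/540 nm | Times: Reaction 20 min, ambient temperature | Doses: Single compound dose of 20 µM, 1% DMSO final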
# Beacon interf DR – beacon fluorescence artifact, dose response counter-screen; shares compounds with DNMT1 block; molecular beacon fluorescence, spectral interference counter-screen; IC50, µM; 200 tested, under 10 active; AID 602382; call rule not given here
# DNMT1 inh conf – DNMT1 inhibition confirmation, single concentration; DNMT1 molecular beacon HinP1I cleavage, fluorescence; 2,300 compounds, 8% hits; inhibition, % at 10 µM; AID 602385; shares compounds with DNMT1 block;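 active means average inhibition of at least 30% in the single-concentration confirmation test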
# DNMT1 interf – beacon fluorescence artifact counter-screen | shares compounds with DNMT1 block | DNMT1 molecular beacon spectral interference counterscreen, fluorescence 485/520 | activation (fluorescence interference), % at 10 µM | 2,300 compounds, 1% hits | AID 602387;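 active means activation of at least 30% at 10 µM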;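 further: DNMT1 catalytic domain with a HinP1I cleavage step and a FAM/dabcyl DNA beacon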
# Rpn11 confirm – confirmation of human proteasome Rpn11 inhibitors; shares compounds with Rpn11 block; purified human 26S proteasome, Ub4-pepOG fluorescence polarization; proteasome pretreated with epoxomicin; inhibition, % at 20 µM; 1,900 compounds, 29% hits
# MMP-2 inh – MMP-2 (human) inhibition counter-screen; 1,900 compounds, 4% hits; shares compounds with Rpn11 block; inhibition, % at 20 µM; recombinant MMP-2, FRET peptide cleavage fluorescence;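 further: human MMP-2 activated beforehand with APMA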
# Thrombin inh – thrombin (bovine) inhibition counter-screen | bovine thrombin cleavage of Ub4-pepOG, fluorescence polarization | 1,900 compounds, 13% hits | AID 602333 | shares compounds with Rpn11 block | inhibition, % at 20 µM;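 active means mean inhibition at least 40% at 20 µM, or signal 3 deviations below plate average, so some actives read negative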;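 further: plate controls were thrombin with DMSO for no effect and buffer wells lacking thrombin for full effect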
# Starred values were filed as active, the others as inactive; / = not tested or not shown; + = active, no number. Unless noted, no stated cut-off is given here; in the data, active means inhibition above about 40%; inactive means the rest.
SMILES,Rpn11 block,DNMT1 block,SUMO1 PPI mod,Scp1 inh,LMPTP inh,STEP block,DNMT1 inh conf,DNMT1 interf,Rpn11 confirm,MMP-2 inh,Thrombin inh,others
CCc1ccccc1C1=CC(=O)C[C@H](c2ccc(OC)cc2)C1,-6.1,1.7,2.7,-11.4,3.0,9.3,/,/,/,/,/,
Cc1cccc(N=C2NC(=O)/C(=C/C=C/c3ccco3)S2)c1C,64.9*,94.1*,40.2*,65.9*,27.1,4.5,9.6,3.4,7.5,46.6*,10.4,
CCCN1C(=O)/C(=C\C=C2/Sc3ccccc3N2CCO)SC1=S,14.2,23.2,-37.2,-4.2,7.5,4.5,/,/,/,/,/,
CC(C)CCNC(=O)CN(Cc1ccccc1)C(=O)CCC(=O)Nc1ccccn1,-2.3,1.5,0.8,-3.0,-1.1,-0.3,/,/,/,/,/,
COc1ccc(O)c(C(=O)c2cnn(C(=O)c3ccc(C)cc3)c2)c1,96.0*,54.9*,23.5,-2.8,-0.5,2.3,-0.8,-3.2,-3.0,-33.5,-11.4,
Cc1cc(C)c2c(N)c3cccc(C)c3nc2n1,67.4*,73.0*,-1.7,-10.3,13.5,-11.2,40.5*,-2.9,53.8*,-29.1,8.0,Beacon interf DR=>99
NC(=O)c1nn(CC(=O)Nc2ccc3c(c2)OCO3)cc1[N+](=O)[O-],5.2,3.2,-8.8,-2.5,-1.8,-1.5,/,/,/,/,/,
NC(=O)CC(NC(=O)Cc1ccc(Br)cc1)c1ccc(NCCc2ccc(Cl)cc2)c([N+](=O)[O-])c1 (stereo unspecified),45.3*,57.7*,-4.3,-3.6,2.7,3.0,1.9,-1.5,32.8,5.1,-0.5,
O=C(/C=C/c1ccc(Br)cc1)NC(=S)Nc1ccc(S(=O)(=O)Nc2nccs2)cc1,128.7*,85.5*,93.5*,-2.6,16.4,-3.0,67.0*,-2.0,21.6,18.2,-0.4,Beacon interf DR=>99
Cc1nc(SCC(=O)Nc2c(C)n(C)n(-c3ccccc3)c2=O)c2cnn(-c3ccccc3)c2n1,6.0,-2.2,3.9,-7.6,1.0,1.9,/,/,/,/,/,
COc1ccc(C(C(=O)NC2CCCCC2)N(C(=O)CCl)c2cccc(Cl)c2)cc1 (stereo unspecified),-9.1,34.7,6.1,-33.6,-0.1,0.1,/,/,/,/,/,
COc1ccc(-c2ccc3oc(-c4ccsc4)cc3c2)cc1,-9.1,17.2,4.6,1.2,-2.3,-0.1,/,/,/,/,/,
Cc1ccc(CSc2nnc(SCC(=O)N/N=C/c3c[nH]c4ccccc34)s2)cc1,112.2*,61.6*,18.5,42.0,32.5,11.5,13.8,-2.0,92.7*,8.7,4.6,
Cc1ccc2oc(=O)c3cc(C(=O)NCCCN4CCCCCC4)sc3c2c1,55.7*,66.8*,13.3,2.9,27.8,7.3,5.7,-1.9,7.5,-3.9,-8.7,
COc1ccc(CCNc2ccc(C(CC(N)=O)NC(=O)Cc3ccc(Br)cc3)cc2[N+](=O)[O-])cc1 (stereo unspecified),54.6*,55.5*,-9.1,-5.8,1.0,4.9,-0.7,-4.3,16.1,-21.2,-20.4,
CC1=CC(C)(C)N(C(=O)c2ccccc2)c2ccccc21,-0.9,-3.4,-6.4,-14.2,-0.1,3.4,/,/,/,/,/,
COc1cc(/C=C2\SC(=O)N(CC(=O)Nc3ccc(C)cc3)C2=O)cc(Cl)c1OCC(=O)O,87.2*,90.0*,46.5*,25.5,83.6*,98.3*,3.2,6.1,4.4,-11.8,24.9,
CCn1nnnc1NCc1ccc(N2CCCC2)cc1,58.7*,81.5*,-0.4,-1.5,60.2*,4.3,4.1,2.6,-0.2,10.6,-3.8,
CSc1ccc(Cl)c(C(=O)NNC(=O)c2csc(N3CCOCC3)n2)c1,8.7,0.6,3.8,-2.8,-1.1,0.3,/,/,/,/,/,
CN(C)CCCNCCCCNC(=O)/C=N/O,4.0,-7.8,-1.9,-11.7,-12.6,-2.2,/,/,/,/,/,
O=C(N/N=C/c1ccccc1)c1ccc(CN2C(=O)c3cccc4cccc2c34)cc1,+,53.2*,-6.4,39.8,3.5,9.6,0.3,2.3,198.8*,-11.7,-0.6,
CCOc1cc(/C=C(\C#N)C(=O)Nc2cccc(C(=O)O)c2)ccc1OCc1ccc(Br)cc1,107.0*,89.0*,82.0*,34.5,-1.6,95.9*,104.2*,-1.4,-11.4,-6.9,-3.9,Beacon interf DR=>99
Nc1c(C(=O)NCc2ccc3c(c2)OCO3)c2nc3ccccc3nc2n1CCCN1CCOCC1,50.7*,61.7*,46.6*,-3.7,-1.6,14.7,9.8,9.7,24.7,-25.5,-5.3,
COc1cc(NC(=O)Cn2cnc(C(=O)Nc3ccc(C)c(C)c3)n2)cc(OC)c1OC,5.6,-0.3,-0.7,3.9,1.7,-3.0,/,/,/,/,/,
CC1=NN(c2nc(N)nc(/C(C#N)=C/c3ccc([N+](=O)[O-])o3)n2)C(C)(C)C1,78.8*,53.9*,-12.9,64.1*,2.7,7.0,1.9,-0.1,4.1,12.0,14.9,
NS(=O)(=O)c1ccc(N/N=C/c2cn(-c3ccccc3)nc2-c2cccs2)c([N+](=O)[O-])c1,2.1,45.3,-12.9,9.2,6.6,4.8,0.0,-3.0,/,/,/,
N#C/C(=C/c1ccc(N2CCCC2)c([N+](=O)[O-])c1)c1nc2ccccc2[nH]1,4.5,29.7,-6.2,4.2,5.0,3.0,/,/,/,/,/,
Nc1nc(-c2cc(O)ccc2[N+](=O)[O-])cc(-c2ccccc2)c1[N+](=O)[O-],40.2*,60.4*,49.6*,18.0,41.3,3.0,4.9,-6.4,43.3*,-21.3,15.4,
N=C1SC(c2ccccc2)C(=O)N1c1ncc(Cc2ccccc2Cl)s1 (stereo unspecified),12.9,32.9,2.5,-5.5,0.2,1.0,/,/,/,/,/,
CCCc1c(C)[nH]c2ccc(C(=O)O)cc2c1=S,98.4*,92.9*,95.9*,38.8,8.7,4.1,15.1,0.8,73.7*,10.8,-7.8,
